Assay results: ChEMBL document CHEMBL1137696, “Preparation and in vitro evaluation of benzylsulfanyl benzoxazole derivatives as potential antituberculosis agents” (2009)
≈ marks a conversion by molar mass, not a printed value.

Tests used:
Format in all cases: functional
[1] = system: Mycobacterium tuberculosis; test: Antimycobacterial activity against multidrug-resistant Mycobacterium tuberculosis 550/04 after 14 days by micromethod; details: 550/04, 336 h
Outline: (§1)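 MIC by micromethod in Šula semisynthetic medium. Compounds added as DMSO solutions at 1000, 500, 250, 125, 62, 32, 16, 8, 4 and 2 µmol/L. Incubated at 37 °C and read at 14 and 21 days. MIC taken as the lowest concentration that inhibited mycobacterial growth, expressed in µmol/L. INH run as standard. Strains from CNCTC.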

[2] = system: Mycobacterium tuberculosis; test: Antimycobacterial activity against multidrug-resistant Mycobacterium tuberculosis 550/04 after 21 days by micromethod; details: 550/04, 504 h; outline: as §1
[3] = system: Mycobacterium tuberculosis; test: Antimycobacterial activity against multidrug-resistant Mycobacterium tuberculosis 4977/03 after 14 days by micromethod; details: 4977/03, 336 h; outline: as §1
[4] = system: Mycobacterium tuberculosis; test: Antimycobacterial activity against multidrug-resistant Mycobacterium tuberculosis 4977/03 after 21 days by micromethod; details: 4977/03, 504 h; outline: as §1
[5] = system: Mycobacterium tuberculosis; test: Antimycobacterial activity against multidrug-resistant Mycobacterium tuberculosis 7357/98 after 14 days by micromethod; details: 7357/98, 336 h; outline: as §1
[6] = system: Mycobacterium tuberculosis; test: Antimycobacterial activity against isoniazid and streptomycin-resistant Mycobacterium tuberculosis 4166/04 after 21 days by micromethod; details: 4166/04, 504 h; outline: as §1
[7] = system: Mycobacterium tuberculosis; test: Antimycobacterial activity against multidrug-resistant Mycobacterium tuberculosis 7357/98 after 21 days by micromethod; details: 7357/98, 504 h; outline: as §1
[8] = system: Mycobacterium tuberculosis; test: Antimycobacterial activity against isoniazid and streptomycin-resistant Mycobacterium tuberculosis 4166/04 after 14 days by micromethod; details: 4166/04, 336 h; outline: as §1

SMILES | MIC [1] [µM] | MIC [2] [µM] | MIC [3] [µM] | MIC [4] [µM] | MIC [5] [µM] | MIC [6] [µM] | MIC [7] [µM] | MIC [8] [µM]
NC(=S)c1ccc(CSc2nc3ccccc3o2)cc1 | 8 (≈ 2.4 µg/mL) | 16 (≈ 4.81 µg/mL) | 32 (≈ 9.61 µg/mL) | 32 (≈ 9.61 µg/mL) | 32 (≈ 9.61 µg/mL) | 16 (≈ 4.81 µg/mL) | 32 (≈ 9.61 µg/mL) | 8 (≈ 2.4 µg/mL)
O=[N+]([O-])c1cc(CSc2nc3ccccc3o2)cc([N+](=O)[O-])c1 | 2 (≈ 0.663 µg/mL) | 4 (≈ 1.33 µg/mL) | 2 (≈ 0.663 µg/mL) | 2 (≈ 0.663 µg/mL) | 4 (≈ 1.33 µg/mL) | 4 (≈ 1.33 µg/mL) | 4 (≈ 1.33 µg/mL) | 2 (≈ 0.663 µg/mL)
